This is an account of results in ChEMBL document CHEMBL4602675, “The Marine Natural Product Manzamine A Inhibits Cervical Cancer by Targeting the SIX1 Protein” (J Nat Prod, 2020).

The source made the active and inactive calls. The calls are words filed in the database; no cut-off is given here.

Data set [1] concerns C-33-A. Nature of the data set: Induction of apoptosis in human C33A cells assessed as viable cells at 4 uM after 48 hrs by Annexin V-FITC/PI double staining based flow cytometric analysis (reference value: 82.8%). The data set is classed as functional. To be noted: read-out: Activity.
Data set [2] has as its target Protein E6 (human papillomavirus 18) (UniProt P06463). As to the kind of experiment: Inhibition of Human papillomavirus type18 derived E6 in human HeLa cells assessed as increase in p53 protein expression at 2 to 4 uM after 48 hrs by Western blot analysis. Type of data set: cell-based. Put shortly:
(§1)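 Cells were seeded at 1 × 10^6 per 100 mm dish and treated next day with 2 or 4 μM for 48 h. They were trypsinised, PBS-washed and lysed in RIPA with protease inhibitors. Equal protein was run on SDS-PAGE and transferred to PVDF. Primary antibodies were used at 1:500, with BSA 3% for blocking and antibodies for CK2α, Rb and pRb, otherwise 5% milk in TBST. HRP secondary at 1:2000, chemiluminescence detection.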

Data set [3] has as its system C-33-A. As to the kind of experiment: Antiproliferative activity against human C33A cells assessed as reduction in cell viability after 48 hrs by CellTiter-Glo assay. The data set is classed as functional, cell-based. Summed up:
(§2)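 ATP-based luminescent viability readout. Cells were grown in DMEM with 10% FBS, 2 mM L-glutamine and penicillin-streptomycin at 37 °C, 5% CO2. 2 × 10^4 cells/well were seeded, then exposed the next day to 0–40 μM for 24, 48 or 72 h. % viability = 100 × treated/control. IC50 was fitted from a sigmoid dose-response curve. Run at least three times in quadruplicate; mean ± SEM.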
Background: Cellular ATP, detected with luciferase, serves as a proxy for viable cell number.

Data set [4] relates to HeLa. Nature of the data set: Cell cycle arrest in human HeLa cells assessed as accumulation at G0/G1 phase at 4 uM after 48 hrs by propidium iodide staining based flow cytometric analysis (reference value: 69.6%). Type of data set: functional. Summed up: (§3)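 Cells in DMEM/10% FBS at 37 °C, 5% CO2 were given 4 μM for 24, 48 or 72 h, with DMSO as control. After trypsinization they were fixed in chilled 70% ethanol on ice for 30 min, treated with RNase A (1 mg/mL) for 30 min at room temperature, and stained with PI (20 μg/mL). At least 10 000 events were read by flow cytometry to give sub-G1, G0/G1, S and G2/M fractions; mean ± SEM.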
On the technique in general: A flow cytometer gives signals particle by particle.

The test system of data set [5] is HeLa. Nature of the data set: Antiproliferative activity against human HeLa cells assessed as reduction in cell viability after 24 hrs by CellTiter-Glo assay. Type of data set: functional, cell-based. Put shortly: as §2
Data set [6] deals with C-33-A. Nature of the data set: Cell cycle arrest in human C33A cells assessed as accumulation at G0/G1 phase at 4 uM after 24 hrs by propidium iodide staining based flow cytometric analysis (reference value: 58.4%). Type of data set: functional. Put shortly:
as §3

The subject of data set [7] is Ca-Ski. As to the kind of experiment: Cell cycle arrest in human CaSki cells assessed as accumulation at G2/M phase at 4 uM after 24 hrs by propidium iodide staining based flow cytometric analysis (reference value: 27.4%). The data set is classed as functional. Put shortly:
as §3

In data set [8] the test system is C-33-A. Nature of the data set: Cell cycle arrest in human C33A cells assessed as accumulation at G0/G1 phase at 4 uM after 48 hrs by propidium iodide staining based flow cytometric analysis (reference value: 54.6%). Type of data set: functional. Summed up:
as §3

Data set [9] has as its system Ca-Ski. As to the kind of experiment: Induction of apoptosis in human CaSki cells assessed as viable cells at 4 uM after 24 hrs by Annexin V-FITC/PI double staining based flow cytometric analysis (reference value: 84%). Type of data set: functional. To be noted: read-out: Activity.
Data set [10] relates to C-33-A. As to the kind of experiment: Induction of apoptosis in human C33A cells assessed as apoptotic cells at 4 uM after 48 hrs by Annexin V-FITC/PI double staining based flow cytometric analysis (reference value: 17.3%). Type of data set: functional.
Data set [11] addresses Protein E6 (human papillomavirus 18) (UniProt P06463). Nature of the data set: Inhibition of Human papillomavirus type18 derived E6 in human HeLa cells assessed as increase in p21 protein expression at 2 to 4 uM after 48 hrs by Western blot analysis. Type of data set: cell-based. Put shortly:
as §1
Background: In western blotting, separated proteins are transferred to a membrane and probed.

In data set [12] the test system is Ca-Ski. Nature of the data set: Induction of apoptosis in human CaSki cells assessed as late apoptotic cells at 4 uM after 48 hrs by Annexin V-FITC/PI double staining based flow cytometric analysis (reference value: 9.1%). Type of data set: functional.
Data set [13] has as its system SiHa. Nature of the data set: Cell cycle arrest in human SiHa cells assessed as decrease in accumulation at S phase at 4 uM incubated up to 72 hrs by propidium iodide staining based flow cytometric analysis. Type of data set: functional. Put shortly:
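Cells in DMEM with 10% FBS, 2 mM L-glutamine, pen-strep, 37 °C, 5% CO2; seeded and left overnight, then treated at 4 μM with DMSO as control. Harvested by trypsin at 24, 48 or 72 h, fixed in chilled 70% ethanol 30 min on ice, RNase A (1 mg/mL) 30 min at room temperature, PI (20 μg/mL). Flow cytometry, ≥10 000 events, G0/G1, S, G2/M fractions; mean ± SEM.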

The test system of data set [14] is C-33-A. Nature of the data set: Induction of apoptosis in human C33A cells assessed as early apoptotic cells at 4 uM after 24 hrs by Annexin V-FITC/PI double staining based flow cytometric analysis (reference value: 4.3%). Type of data set: functional.
Data set [15] concerns Ca-Ski. Nature of the data set: Cell cycle arrest in human CaSki cells assessed as accumulation at G0/G1 phase at 4 uM after 48 hrs by propidium iodide staining based flow cytometric analysis (reference value: 54.1%). Type of data set: functional. Summed up:
as §3

Data set [16] concerns SiHa. As to the kind of experiment: Cell cycle arrest in human SiHa cells assessed as accumulation at G2/M phase at 4 uM after 24 hrs by propidium iodide staining based flow cytometric analysis (reference value: 17%). Type of data set: functional. Put shortly: as §3
Data set [17] relates to Ca-Ski. As to the kind of experiment: Effect on total-Rb in human CaSki cells assessed decrease in Rb protein level at 2 to 4 uM after 48 hrs by Western blot analysis. The data set is classed as ADME, cell-based. Put shortly: as §1
In data set [18] the target is T1, Homeobox protein SIX1 (Homo sapiens) (UniProt Q15475).
T1 sequence (whole entry): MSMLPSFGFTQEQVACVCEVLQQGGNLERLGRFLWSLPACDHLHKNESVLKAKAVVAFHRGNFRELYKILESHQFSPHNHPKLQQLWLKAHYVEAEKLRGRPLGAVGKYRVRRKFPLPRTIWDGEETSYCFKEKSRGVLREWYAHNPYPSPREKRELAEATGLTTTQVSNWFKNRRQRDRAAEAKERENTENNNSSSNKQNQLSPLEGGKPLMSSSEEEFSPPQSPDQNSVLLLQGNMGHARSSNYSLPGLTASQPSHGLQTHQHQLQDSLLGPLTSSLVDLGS
As to the kind of experiment: Inhibition of SIX1 in human HeLa cells at 2 to 4 uM after 48 hrs by Western blot analysis. Type of data set: cell-based. Summed up:
as §1

Data set [19] concerns the target T1, Homeobox protein SIX1 (Homo sapiens). As to the kind of experiment: Potency index, ratio for inhibition activity of apigenin to test compound for inhibition of SIX1 in human C33A cells after 48 hrs by Western blot analysis. The data set is classed as cell-based. To be noted: C-33-A. Put shortly: (§4)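 Cells plated at 1 × 10^6 per 100 mm dish and treated next day for 48 h with test compound (2 or 4 μM) or apigenin (10, 20 or 40 μM). RIPA lysates with protease inhibitors; equal protein loaded for SDS-PAGE, then PVDF transfer. Blocked in 5% milk/TBST (3% BSA for CK2α); anti-SIX1 or anti-CK2α 1:500, HRP secondary 1:2000; chemiluminescent detection.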

Data set [20] deals with Ca-Ski. Nature of the data set: Cell cycle arrest in human CaSki cells assessed as increase in accumulation at G0/G1 phase at 4 uM incubated for 48 hrs by propidium iodide staining based flow cytometric analysis. Type of data set: functional. Put shortly: as §3
In data set [21] the test system is Ca-Ski. Nature of the data set: Cell cycle arrest in human CaSki cells assessed as accumulation at G0/G1 phase at 4 uM after 24 hrs by propidium iodide staining based flow cytometric analysis (reference value: 56%). Type of data set: functional. Put shortly:
as §3

The target of data set [22] is Casein kinase II subunit alpha (Homo sapiens) (UniProt P68400). Nature of the data set: Potency index, ratio for inhibition activity of apigenin to test compound for inhibition of CK2alpha in human SiHa cells after 48 hrs by Western blot analysis. Type of data set: cell-based. Put shortly:
as §4

Protein E6 (human papillomavirus 18), sequence (P06463 whole entry): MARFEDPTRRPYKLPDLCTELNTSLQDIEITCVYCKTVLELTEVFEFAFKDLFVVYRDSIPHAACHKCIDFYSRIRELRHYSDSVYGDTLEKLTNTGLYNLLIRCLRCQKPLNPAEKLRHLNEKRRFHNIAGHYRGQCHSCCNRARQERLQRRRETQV
Casein kinase II subunit alpha (Homo sapiens), sequence (P68400 whole entry, looked up): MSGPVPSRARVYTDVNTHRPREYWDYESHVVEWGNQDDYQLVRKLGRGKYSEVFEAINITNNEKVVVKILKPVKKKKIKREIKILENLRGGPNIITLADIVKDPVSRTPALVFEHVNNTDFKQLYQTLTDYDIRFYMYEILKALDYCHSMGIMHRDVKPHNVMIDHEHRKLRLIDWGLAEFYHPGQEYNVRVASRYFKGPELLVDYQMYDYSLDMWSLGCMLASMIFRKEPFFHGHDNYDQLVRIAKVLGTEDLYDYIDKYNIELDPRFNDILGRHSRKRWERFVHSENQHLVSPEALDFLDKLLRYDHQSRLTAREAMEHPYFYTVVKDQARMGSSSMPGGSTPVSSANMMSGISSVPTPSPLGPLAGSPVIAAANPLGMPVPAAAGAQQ

Consider `O[C@]12C=C(c3nccc4c3[nH]c3ccccc34)[C@@H]3CCN(CCCC/C=C\CC1)C[C@@]31C[C@@H]3/C=C\CCCCN3[C@H]12` [MANZAMINE A], for which the viability at 4 µM amounted to 63.6% in [1] and 81.4% in [9]. For the same compound, the inhibition result in data set [2] and in [18] was “Active” in each case. The IC50 was found to be 2.1 µM in data set [3] and 11.8 µM in [5]. The Activity in data set [4] is given as 63.9%; in data set [6] it was 58.5%; in data set [7] it was 15.2%; in [8], 44.2%; in [10] it was 36.5%; in [12] it was 7.8%. For the same compound, the Activity is 17.4% in data set [14]; 82.4% in data set [15]; 9.2% in data set [16]; “Toxic” in [17]; 77.6% in data set [21]. In [11], the inhibition result was “inactive”. Besides, the outcome in data set [13] was Active. Besides, the Ratio in [19] and in [22] was 10 throughout. The “fold change (FC)” value in data set [20] is 1.5.

The term IC50 denotes the concentration that gives 50% inhibition.
